Experimental data from ChEMBL document CHEMBL5329211, “Selective isoxazolopyrimidine PAT1 (SLC26A6) inhibitors for therapy of intestinal disorders” (RSC Med Chem, 2023).
The source made the active and inactive calls. The rule behind the calls is not given here.

Key:
Pendrin (Homo sapiens) = target: T1, Pendrin (Homo sapiens) (UniProt O43511); assay: Inhibition of SLC26A4 (unknown origin) expressed in rat FRT cells coexpressing YFP halide-sensing protein assessed as iodide-chloride exchange at 25 uM incubated for 2 sec by fluorescence quenching analysis; format: cell-based
T1 sequence (whole entry): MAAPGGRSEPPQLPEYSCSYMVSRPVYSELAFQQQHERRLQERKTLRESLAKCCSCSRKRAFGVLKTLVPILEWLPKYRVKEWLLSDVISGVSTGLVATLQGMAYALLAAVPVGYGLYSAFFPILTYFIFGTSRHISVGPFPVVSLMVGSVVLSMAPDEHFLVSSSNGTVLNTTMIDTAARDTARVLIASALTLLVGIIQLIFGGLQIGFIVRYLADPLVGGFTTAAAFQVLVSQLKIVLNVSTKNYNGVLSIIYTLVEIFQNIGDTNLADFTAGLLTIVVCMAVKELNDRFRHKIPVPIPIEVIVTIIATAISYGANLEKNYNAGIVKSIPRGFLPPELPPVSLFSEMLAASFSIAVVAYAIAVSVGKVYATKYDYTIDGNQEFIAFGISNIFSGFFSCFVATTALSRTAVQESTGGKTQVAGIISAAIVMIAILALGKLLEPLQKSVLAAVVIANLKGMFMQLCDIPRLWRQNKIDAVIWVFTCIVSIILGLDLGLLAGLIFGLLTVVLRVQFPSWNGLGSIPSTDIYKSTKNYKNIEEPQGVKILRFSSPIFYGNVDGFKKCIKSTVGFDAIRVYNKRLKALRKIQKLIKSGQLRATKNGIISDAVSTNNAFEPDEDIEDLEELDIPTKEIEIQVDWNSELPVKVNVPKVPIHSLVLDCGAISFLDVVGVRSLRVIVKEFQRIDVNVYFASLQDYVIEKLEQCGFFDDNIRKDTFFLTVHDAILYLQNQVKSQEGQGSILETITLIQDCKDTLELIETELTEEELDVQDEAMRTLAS

[1] = target: T2, Solute carrier family 26 member 9 (Homo sapiens) (UniProt Q7LBE3); assay: Inhibition of SLC26A9 (unknown origin) expressed in rat FRT cells coexpressing YFP halide-sensing protein assessed as iodide-chloride exchange at 25 uM incubated for 2 sec by fluorescence quenching analysis; format: cell-based
T2 sequence (whole entry): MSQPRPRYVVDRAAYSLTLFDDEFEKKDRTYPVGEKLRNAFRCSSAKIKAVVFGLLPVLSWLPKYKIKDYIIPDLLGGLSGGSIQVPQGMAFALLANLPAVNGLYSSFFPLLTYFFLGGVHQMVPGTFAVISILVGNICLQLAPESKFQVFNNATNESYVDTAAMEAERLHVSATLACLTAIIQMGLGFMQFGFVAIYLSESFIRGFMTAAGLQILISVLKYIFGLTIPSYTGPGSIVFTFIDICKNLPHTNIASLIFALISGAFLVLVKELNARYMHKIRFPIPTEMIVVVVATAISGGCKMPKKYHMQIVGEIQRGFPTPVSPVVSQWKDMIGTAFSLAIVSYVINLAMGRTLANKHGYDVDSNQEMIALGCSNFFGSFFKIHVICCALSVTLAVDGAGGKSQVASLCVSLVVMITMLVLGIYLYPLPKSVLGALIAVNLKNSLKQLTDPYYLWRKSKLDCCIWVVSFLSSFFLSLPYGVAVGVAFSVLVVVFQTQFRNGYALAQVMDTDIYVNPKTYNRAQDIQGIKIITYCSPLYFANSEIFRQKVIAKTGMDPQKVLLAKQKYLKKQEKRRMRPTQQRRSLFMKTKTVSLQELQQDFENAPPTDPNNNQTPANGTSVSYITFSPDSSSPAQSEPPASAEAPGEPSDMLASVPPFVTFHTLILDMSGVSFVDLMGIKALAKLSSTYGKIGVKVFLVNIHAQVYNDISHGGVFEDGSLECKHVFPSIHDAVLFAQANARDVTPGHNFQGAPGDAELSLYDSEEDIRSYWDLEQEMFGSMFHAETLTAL

[2] = target: Cystic fibrosis transmembrane conductance regulator (Homo sapiens) (UniProt P13569); assay: Inhibition of CFTR (unknown origin)
Cystic fibrosis transmembrane conductance regulator (Homo sapiens), sequence (P13569 whole entry, looked up): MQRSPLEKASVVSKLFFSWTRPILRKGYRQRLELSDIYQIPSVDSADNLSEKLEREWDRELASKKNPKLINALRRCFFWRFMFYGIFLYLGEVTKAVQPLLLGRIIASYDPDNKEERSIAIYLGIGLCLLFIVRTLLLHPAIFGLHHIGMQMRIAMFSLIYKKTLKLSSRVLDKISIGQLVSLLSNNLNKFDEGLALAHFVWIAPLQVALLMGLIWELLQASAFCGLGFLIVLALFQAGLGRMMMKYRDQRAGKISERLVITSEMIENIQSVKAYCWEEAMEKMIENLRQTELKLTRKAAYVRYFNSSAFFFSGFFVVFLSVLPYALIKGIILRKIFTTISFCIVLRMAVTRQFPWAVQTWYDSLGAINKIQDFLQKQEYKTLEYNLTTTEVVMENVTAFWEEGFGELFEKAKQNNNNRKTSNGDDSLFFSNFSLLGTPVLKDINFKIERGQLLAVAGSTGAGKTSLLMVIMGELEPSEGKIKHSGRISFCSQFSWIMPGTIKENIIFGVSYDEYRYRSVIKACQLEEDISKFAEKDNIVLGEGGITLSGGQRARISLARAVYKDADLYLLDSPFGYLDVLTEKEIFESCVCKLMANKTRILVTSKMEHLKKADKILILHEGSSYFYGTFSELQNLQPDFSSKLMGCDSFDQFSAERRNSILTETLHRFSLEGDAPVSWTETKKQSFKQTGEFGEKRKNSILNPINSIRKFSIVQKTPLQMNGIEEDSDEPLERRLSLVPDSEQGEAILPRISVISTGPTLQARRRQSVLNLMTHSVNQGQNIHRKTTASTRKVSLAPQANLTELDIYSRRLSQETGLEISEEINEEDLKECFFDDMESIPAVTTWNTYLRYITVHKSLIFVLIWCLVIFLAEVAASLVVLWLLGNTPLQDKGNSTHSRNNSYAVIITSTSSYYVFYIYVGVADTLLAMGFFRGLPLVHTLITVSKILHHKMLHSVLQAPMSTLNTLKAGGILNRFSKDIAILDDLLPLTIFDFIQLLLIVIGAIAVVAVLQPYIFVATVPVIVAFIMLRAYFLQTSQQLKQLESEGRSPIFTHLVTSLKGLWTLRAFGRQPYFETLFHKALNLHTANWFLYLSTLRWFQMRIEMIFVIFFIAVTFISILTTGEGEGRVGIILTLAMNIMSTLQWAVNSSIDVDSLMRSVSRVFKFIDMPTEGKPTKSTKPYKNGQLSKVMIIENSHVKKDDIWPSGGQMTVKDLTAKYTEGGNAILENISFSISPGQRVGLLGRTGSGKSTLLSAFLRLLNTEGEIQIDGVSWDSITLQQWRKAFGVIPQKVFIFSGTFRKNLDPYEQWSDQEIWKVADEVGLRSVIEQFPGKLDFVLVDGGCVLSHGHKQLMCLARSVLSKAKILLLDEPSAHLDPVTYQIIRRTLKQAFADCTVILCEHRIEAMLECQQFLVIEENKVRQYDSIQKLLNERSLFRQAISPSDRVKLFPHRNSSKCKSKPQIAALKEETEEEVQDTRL

[3] = Cytotoxicity against rat FRT cells assessed as reduction in cell viability at 10 uM incubated for 24 hrs by alamar blue staining based analysis; format: toxicity
In short: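 FRT cells seeded 20,000/well and grown 24 h, then exposed to compound at 10 μM for 24 h. Vehicle control 0.1% DMSO, positive control 20% DMSO. Viability read by Alamar Blue.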

[4] = In vivo inhibition of PAT1 in intestinal closed-loop CD-1 mouse model assessed as reduction in loop weight/length ratio in ileum measured for 30 mins; format: functional; settings: 0.5 h
In short: (§1)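 Mice (wild-type CD1 or homozygous F508del CF, 10-16 wk, both sexes) fasted 24 h with free access to 5% dextrose water. Under isoflurane at 36-38 °C, 2-3 ileal loops (2-3 cm) were tied off and injected with 100 µL PBS pH 7.4 containing 30 µM inhibitor, 10 µM tenapanor or 0.1% DMSO vehicle. Loops removed at 0 or 30 min in separate mice; length and weight measured for fluid absorption. One-way ANOVA with Newman-Keuls.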

Mus musculus [5] = assay: In vivo inhibition of PAT1 in intestinal closed-loop CD-1 mouse model assessed as reduction in loop fluid volume in ileum measured for 30 mins; format: functional, organism-based; in short: as §1
Mus musculus [6] = assay: In vivo inhibition of PAT1 in intestinal closed-loop CD-1 mouse model harboring CFTR delF508/delF508 mutant assessed as reduction in loop weight/length ratio in ileum measured for 30 mins; format: functional, organism-based; in short: as §1
[7] = In vivo inhibition of PAT1 in intestinal closed-loop CD-1 mouse model harboring CFTR delF508/delF508 mutant assessed as reduction in loop fluid volume in ileum measured for 30 mins; format: functional; settings: 0.5 h; in short: as §1
[8] = target: Solute carrier family 26 member 6 (Mus musculus) (UniProt Q8CIW6); assay: Inhibition of SLC26A6 (unknown origin) expressed in rat FRT cells coexpressing YFP halide-sensing protein assessed as iodide-chloride exchange incubated for 2 sec by fluorescence quenching analysis
Solute carrier family 26 member 6 (Mus musculus), sequence (Q8CIW6 whole entry, looked up): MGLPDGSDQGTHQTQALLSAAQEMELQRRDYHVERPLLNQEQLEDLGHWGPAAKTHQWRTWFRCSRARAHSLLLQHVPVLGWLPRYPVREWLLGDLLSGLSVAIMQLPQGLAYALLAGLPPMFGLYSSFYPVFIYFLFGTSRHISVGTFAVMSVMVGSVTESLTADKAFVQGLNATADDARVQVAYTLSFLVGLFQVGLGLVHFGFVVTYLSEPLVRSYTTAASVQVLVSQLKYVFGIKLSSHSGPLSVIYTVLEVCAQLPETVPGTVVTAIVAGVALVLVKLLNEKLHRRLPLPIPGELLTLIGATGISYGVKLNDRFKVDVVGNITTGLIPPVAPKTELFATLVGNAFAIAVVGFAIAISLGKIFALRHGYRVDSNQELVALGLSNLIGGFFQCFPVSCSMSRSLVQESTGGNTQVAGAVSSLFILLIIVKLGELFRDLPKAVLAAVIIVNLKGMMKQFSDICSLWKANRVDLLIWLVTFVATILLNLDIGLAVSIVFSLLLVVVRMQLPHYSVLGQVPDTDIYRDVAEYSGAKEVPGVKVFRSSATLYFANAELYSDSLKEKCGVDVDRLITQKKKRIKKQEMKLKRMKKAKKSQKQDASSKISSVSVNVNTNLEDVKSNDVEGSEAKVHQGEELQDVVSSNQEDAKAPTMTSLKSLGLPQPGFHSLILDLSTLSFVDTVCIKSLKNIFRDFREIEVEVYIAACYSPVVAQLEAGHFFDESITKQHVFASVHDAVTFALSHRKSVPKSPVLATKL

inhibition (Pendrin (Homo sapiens)): inactive | inhibition [1]: inactive | inhibition [2]: inactive | IC50 [8]: 1000 nM
SMILES: CCOC(=O)c1nc(N(C)Cc2ccccc2)c2c(C)noc2n1
Activity [3]: Non-Toxic | inhibition (INH) [4]: >90% | inhibition (Mus musculus [5]): Active | inhibition (Mus musculus [6]): Active | inhibition (INH) [7]: >90%
